Source: PubChem BioAssay AID651876 (Broad Institute, 2012)
“And” between values parts separate entries of the source, which are not always exact repeats. Equal values may be shown once. The source made the active and inactive calls.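 The calls were made as follows: active = inhibition above 20% at 50 µM; inactive = the rest.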

Biological target: Kelch-like ECH-associated protein 1 (Homo sapiens) (UniProt Q14145)
Test: Keap1 Kelch binding to Nrf2 peptide inhibition, confirmation, orthogonal assay for Keap1-Nrf2 interaction inhibitor project, biophysical, competitive SPR, dry powder (AID 651876)
Details: stronger effect = higher value
In short: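 Test system: Keap1 Kelch domain, biochemical. Quantity: 40 nM Kelch domain. Also added: biotinylated 16mer Nrf2 peptide captured on streptavidin CM5 surface. Doses: compound at 5 or 50 µM. Times: room-temperature preincubation, 25 °C binding. Signal: Double-referenced surface plasmon resonance, initial association-phase slopes. Measure: % inhibition via free Kelch domain fraction.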

Sequence of Kelch-like ECH-associated protein 1 (Homo sapiens) (Q14145 whole entry, looked up): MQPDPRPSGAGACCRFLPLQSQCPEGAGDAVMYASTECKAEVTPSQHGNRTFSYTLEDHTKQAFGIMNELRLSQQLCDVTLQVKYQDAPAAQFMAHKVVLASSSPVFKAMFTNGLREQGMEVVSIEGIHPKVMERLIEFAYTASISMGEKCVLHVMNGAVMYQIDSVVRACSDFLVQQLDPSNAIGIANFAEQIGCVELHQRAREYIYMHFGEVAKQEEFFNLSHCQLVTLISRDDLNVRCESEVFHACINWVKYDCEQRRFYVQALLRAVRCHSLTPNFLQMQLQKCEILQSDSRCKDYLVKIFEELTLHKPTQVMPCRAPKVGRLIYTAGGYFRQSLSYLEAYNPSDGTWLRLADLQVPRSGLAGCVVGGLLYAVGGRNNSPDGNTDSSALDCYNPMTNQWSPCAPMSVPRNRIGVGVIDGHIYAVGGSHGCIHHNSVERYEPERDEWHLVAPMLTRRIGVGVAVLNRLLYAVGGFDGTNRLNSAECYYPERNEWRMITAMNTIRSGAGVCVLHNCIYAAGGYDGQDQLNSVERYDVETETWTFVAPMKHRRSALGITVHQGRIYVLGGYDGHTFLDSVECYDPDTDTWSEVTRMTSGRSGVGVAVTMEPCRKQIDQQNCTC

SMILES | inhibition (at 50 µM) | inhibition (inhibition, at 5 µM)
Cc1cc(C)c(S(=O)(=O)Nc2cc(C(C(=O)OCc3ccccc3)C(=O)OCc3ccccc3)c(O)c3ccccc23)c(C)c1 | 7.1% (inactive) | 4.69%
O=C(O)c1ccccc1C(=O)N1CCc2ccccc2C1CN1C(=O)c2ccccc2C1=O (stereo not given) | 9.9% (inactive) | 1.9%
O=C(O)[C@H]1CCCC[C@H]1C(=O)N1CCC2=C(CCCC2)C1CN1C(=O)c2ccccc2C1=O (stereo not given in full) |  | 12.5% and -3.6%
NC(=O)[C@H]1CCCC[C@H]1C(=O)N1CCc2ccccc2[C@H]1CN1C(=O)c2ccccc2C1=O | 36.7% | 5.6%
O=C(O)c1ccccc1C(=O)NC[C@@H]1c2ccccc2CCN1C(=O)[C@@H]1CCCC[C@@H]1C(=O)O | 9.5% (inactive) | 0.9%
O=C(NCCc1ccccc1)c1ccccc1C(=O)NC[C@@H]1c2ccccc2CCN1C(=O)C1CCCCC1C(=O)O (stereo not given in full) | 47.1% | 3.3%
O=C(O)CCC(=O)N1CCc2ccccc2C1CN1C(=O)c2ccccc2C1=O (stereo not given) | 11.4% (inactive) | -2.3%
NC(=O)c1ccccc1C(=O)NC[C@@H]1c2ccccc2CCN1C(=O)[C@@H]1CCCC[C@@H]1C(=O)O | 83% | 38.6%
O=C(O)[C@H]1CCCC[C@H]1C(=O)NC(CN1C(=O)c2ccccc2C1=O)c1ccccc1 (stereo not given in full) | 0.3% (inactive) | 0.3%
CC(C)CNc1nc(NS(=O)(=O)c2ccccc2)c2ccccc2n1 | 3.3% (inactive) | 1%
O=C(O)[C@H]1CCCC[C@H]1C(=O)N1CCc2ccccc2C1CCN1C(=O)c2ccccc2C1=O (stereo not given in full) | 8.8% (inactive) and 2.3% (inactive) | -2.2% and 0.5%
Cc1ccc(S(=O)(=O)NNc2nc(N3CC(O)CC3C(=O)O)nc3ccccc23)cc1 (stereo not given) | -0.9% (inactive) | -1.1%
COC(=O)[C@H]1CCCC[C@H]1C(=O)N1CCc2ccccc2[C@H]1CN1C(=O)c2ccccc2C1=O | 1.6% (inactive) | -0.6%
O=C(O)C1CCCCC1C(=O)N1CCc2ccccc2C1CN1C(=O)Cc2ccccc2C1=O (stereo not given) | 77% | 36.6%
Cc1ccc(S(=O)(=O)NNc2nc(C(C(=O)OC(C)C)C(=O)C(F)(F)F)nc3ccccc23)cc1 (stereo not given) | 28.3% | 4.9%
O=C(O)C1CCCCC1C(=O)NCC1c2ccccc2CCN1C(=O)Cc1ccccc1 (stereo not given) | -4% (inactive) | 3.3%
O=C1c2ccccc2C(=O)N1C[C@@H]1c2ccccc2CCN1C(=O)C1CCCCC1 | 2.1% (inactive) | -0.3%
Cc1ccc(S(=O)(=O)Nc2cc(C(C(=O)OC(C)C)C(=O)C(F)(F)F)c(O)c3ccccc23)c(C)c1 (stereo not given) | 97% | 57.8%
CCOC(=O)C(C(=O)OCC)c1cc(CN2C(=O)c3ccccc3C2=O)c2ccccc2n1 | 8.32% (inactive) | 11.9%
Cc1cc(C)c(S(=O)(=O)Nc2cc(C(C(=O)OC(C)C)C(=O)C(F)(F)F)c(O)c3ccccc23)c(C)c1 (stereo not given) | 105% | 79.7%
O=C(O)CC(=O)N1CCc2ccccc2C1CN1C(=O)c2ccccc2C1=O (stereo not given) | 2.1% (inactive) | -2.4%
O=C(NCCCN1CCOCC1)c1ccccc1C(=O)NC[C@@H]1c2ccccc2CCN1C(=O)C1CCCCC1C(=O)O (stereo not given in full) | 43.8% | 6.9%

SMILES | inhibition (at 50 µM) | inhibition (inhibition, at 5 µM)
Cc1ccc(S(=O)(=O)NC2=CC(=N[C@@H](C)C(=O)OC(C)(C)C)C(=O)c3ccccc32)c(C)c1 | 10.5% (inactive) | -5.37%
O=C(O)C1CCCCC1C(=O)N1CCc2ccccc2C1c1ccccc1 (stereo not given) | 3.2% (inactive) | -2%
O=C(O)C1CCCCC1C(=O)N1CCc2ccccc2[C@H]1C(=O)NCCc1ccccc1 (stereo not given in full) | -3.7% (inactive) | -5.5%
O=C(O)C1CCCCC1C(=O)N1CCc2ccccc2[C@H]1C(=O)NC12CC3CC(CC(C3)C1)C2 (stereo not given in full) | -0.6% (inactive) | -11.6%
O=C(O)CCCC(=O)N1CCc2ccccc2C1CN1C(=O)c2ccccc2C1=O (stereo not given) | 2.3% (inactive) | 6.4%
Cc1cc(C)c(S(=O)(=O)Nc2ncnc3ccccc23)c(C)c1 | 1.5% (inactive) | -0.6%
O=C(NC[C@@H]1c2ccccc2CCN1C(=O)[C@@H]1CCCC[C@@H]1C(=O)O)c1ccc(CN2CCOCC2)cc1 | 24.9% | -1.2%
O=C(O)[C@@H]1CCCN1C(=O)N1CCc2ccccc2[C@H]1CN1C(=O)c2ccccc2C1=O | 30.3% | 1.7%
Cc1ccc(S(=O)(=O)NC[C@@H]2c3ccccc3CCN2C(=O)[C@@H]2CCCC[C@@H]2C(=O)O)c(C)c1 | 17.1% (inactive) | 0.1%
O=C1c2ccccc2C(=O)N1CC1c2ccccc2CCN1C(=O)Cc1ccccc1 (stereo not given) | 3.5% (inactive) | 3.1%
O=S(=O)(Nc1nc(NCC2CCCCC2)nc2ccccc12)c1ccccc1 | 7% (inactive) | -1.7%
COC(=O)C(C(=O)OC)c1cc(NS(=O)(=O)c2c(C)cc(C)cc2C)c2ccccc2c1O | 93.1% | 65.9%
O=C(O)[C@H]1C2C=CC(C2)[C@H]1C(=O)N1CCc2ccccc2C1CN1C(=O)c2ccccc2C1=O (stereo not given in full) | 42.4% | 4.9%
O=C(Oc1cc(CN2C(=O)c3ccccc3C2=O)c2ccccc2[n+]1[O-])c1cccc(Cl)c1 | 7.85% (inactive) | -2.91%
O=C(NC[C@@H]1c2ccccc2CCN1C(=O)[C@@H]1CCCC[C@@H]1C(=O)O)c1ccc(CCl)cc1 | 22.7% | -1%
Cc1ccc(S(=O)(=O)NNc2nc(NCC(N)=O)nc3ccccc23)cc1 | -9.9% (inactive) | -3.5%
O=C(O)/C=C\C(=O)N1CCc2ccccc2C1CN1C(=O)c2ccccc2C1=O (stereo not given) | 21.5% | 1.1%
O=C(O)[C@H]1CCCC[C@H]1C(=O)N1CCc2ccccc2[C@H]1CNS(=O)(=O)c1ccccc1 | 12.9% (inactive) | -3.1%
Cc1ccc(S(=O)(=O)Nc2cc(C(C(=O)OC(C)C)C(=O)C(F)(F)F)c(O)c3ccccc23)cc1 (stereo not given) | 80.3% | 30.2%
COC(=O)C1CCCCC1C(=O)N1CCc2ccccc2C1CN1C(=O)c2ccccc2C1=O (stereo not given) | 6.8% (inactive) | 3.3%
CCOC(=O)C(C(=O)OCC)c1nc(NS(=O)(=O)c2c(C)cc(C)cc2C)c2ccccc2n1 | -2.5% (inactive) | -6%
COc1ccc(CCN=C2C=C(NS(=O)(=O)c3c(C)cc(C)cc3C)c3ccccc3C2=O)cc1 | 8% (inactive) | 0%

SMILES | inhibition (at 50 µM) | inhibition (inhibition, at 5 µM)
O=C(O)C1CCCCC1C(=O)Nc1ccccc1CN1C(=O)c2ccccc2C1=O (stereo not given) | 5.5% (inactive) | 3.8%
CC(C)OC(=O)C(C(=O)C(F)(F)F)c1cc(NS(=O)(=O)c2ccccc2)c2ccccc2c1O (stereo not given) | 59% | 12.7%
CC(=O)Nc1cc(NS(=O)(=O)c2c(C)cc(C)cc2C)c2ccccc2c1O | 13.9% (inactive) | 9.6%
O=C(NC[C@@H]1c2ccccc2CCN1C(=O)[C@@H]1CCCC[C@@H]1C(=O)O)OCC1c2ccccc2-c2ccccc21 | 3.6% (inactive) | 5%
Cc1cc(C)c(S(=O)(=O)Nc2nc(NCCO)nc3ccccc23)c(C)c1 | 6.8% (inactive) | 3.6%
Cc1ccccc1S(=O)(=O)Nc1cc(C(C(=O)OC(C)C)C(=O)C(F)(F)F)c(O)c2ccccc12 (stereo not given) | 86.4% | 49.5%
COC(=O)CNc1nc(NS(=O)(=O)c2c(C)cc(C)cc2C)c2ccccc2n1 | 8.5% (inactive) | 1.1%
CCOC(=O)Cc1nc(NS(=O)(=O)c2c(C)cc(C)cc2C)c2ccccc2n1 | 4.3% (inactive) | 5.5%
Cc1cc(C)c(S(=O)(=O)Nc2nc(C(C(=O)OC(C)C)C(=O)C(F)(F)F)nc3ccccc23)c(C)c1 (stereo not given) | 1.9% (inactive) | -4.5%
O=C1c2ccccc2C(=O)N1CC1=NCCc2ccccc21 | -0.2% (inactive) | 1.1%
C=CC(=O)NC[C@@H]1c2ccccc2CCN1C(=O)[C@@H]1CCCC[C@@H]1C(=O)O | 1.1% (inactive) | -5.2%
COc1ccccc1CCNC(=O)[C@@H]1c2ccccc2CCN1C(=O)C1CCCCC1C(=O)O (stereo not given in full) | -4.2% (inactive) and -2.2% (inactive) | -12.8% and -7.2%
O=C(O)C1CCCCC1C(=O)N1CCc2ccccc2C1CN1Cc2ccccc2C1=O (stereo not given) | 77.7% | 27.7%
Cc1ccc(S(=O)(=O)NC(=O)[C@@H]2c3ccccc3CCN2C(=O)[C@@H]2CCCC[C@@H]2C(=O)O)cc1 |  | 0.2% and -3.9%
CCOC(=O)C(C(=O)OCC)c1cc(CNS(=O)(=O)c2ccc(C)cc2C)c2ccccc2n1 | 4.8% (inactive) | 3.9%
O=C(O)C1CCCCC1C(=O)N1CCc2ccccc2C1CN1C(=O)[C@H]2CCCC[C@H]2C1=O (stereo not given in full) | 65.5% | 19.1%
O=C(NC[C@@H]1c2ccccc2CCN1C(=O)[C@@H]1CCCC[C@@H]1C(=O)O)c1ccccc1CO | 39.3% | 7.3%
O=C(O)C1CCCCC1C(=O)N1CCc2ccccc2C1CN1C(=O)c2ccccc2S1(=O)=O (stereo not given) | 68.1% | 18.5%
O=C(Cc1ccccc1)NC[C@@H]1c2ccccc2CCN1C(=O)[C@@H]1CCCC[C@@H]1C(=O)O | 36.9% | 7%
O=C(O)C1CCCCC1C(=O)N1CCCCC1CN1C(=O)c2ccccc2C1=O (stereo not given) | 13.5% (inactive) | 0.4%
O=C(O)[C@H]1CCCC[C@H]1C(=O)N1CCc2ccccc2[C@H]1CNS(=O)(=O)c1ccc([N+](=O)[O-])cc1 | 26.7% | 4%
O=C(O)[C@H]1CCCC[C@H]1C(=O)N1CCc2ccccc2[C@H]1CNc1nc(Cl)nc2ccccc12 | 3.7% (inactive) | -1.3%
